Data taken from ChEMBL document CHEMBL4190195, “Bioactive Glycosides from the Twigs of Litsea cubeba” (J Nat Prod, 2017).
Active and inactive are the calls of the source. The calls are words filed in the database; no cut-off is given here.

Legend:
[1] = tested on: HepG2; assay: Cytoprotection against 8 mM acetaminophen-induced human HepG2 cells assessed as cell viability at 10 uM after 24 hrs by MTT assay (reference value: 0 +/- 2%); assay type: functional; conditions: in the assay text read “after 48 hrs” for “after 24 hrs”
Outline: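 HepG2 cells seeded at 1.5 × 10^4 cells/well in DMEM and grown 24 h at 37 °C, 5% CO2. Compound (10 μM) then added together with 8 mM acetaminophen; bicyclol 10 μM plus 8 mM acetaminophen served as reference. Cultured 48 h, then 0.5 mg/mL MTT for 4 h, formazan OD read at 570 nm. Mean ± SD of four independent experiments; Student's t-test.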

[2] = molecular target: Histone deacetylase 1 (Homo sapiens, UniProt Q13547); assay: Inhibition of HDAC1 (unknown origin) using H3(1 to 21)K9 after 60 mins by fluorescence assay
[3] = tested on: Peritoneal macrophage; assay: Inhibition of LPS-induced TNFalpha secretion in C57BL6J mouse peritoneal macrophages at 10 uM after 24 hrs; assay type: functional, cell-based
[4] = tested on: Bel-7402; assay: Cytotoxicity against human Bel7402 cells assessed as growth inhibition at 10 uM after 72 hrs by coulter counting method; assay type: functional, cell-based
[5] = tested on: A549; assay: Cytotoxicity against human A549 cells assessed as growth inhibition at 10 uM after 72 hrs by coulter counting method; assay type: functional, cell-based
[6] = tested on: BGC-823; assay: Cytotoxicity against human BGC823 cells assessed as growth inhibition at 10 uM after 72 hrs by coulter counting method; assay type: functional, cell-based
[7] = tested on: HCT-8; assay: Cytotoxicity against human HCT8 cells assessed as growth inhibition at 10 uM after 72 hrs by coulter counting method; assay type: functional, cell-based
[8] = tested on: A2780; assay: Cytotoxicity against human A2780 cells assessed as growth inhibition at 10 uM after 72 hrs by coulter counting method; assay type: functional, cell-based

Histone deacetylase 1, sequence (Q13547 whole entry): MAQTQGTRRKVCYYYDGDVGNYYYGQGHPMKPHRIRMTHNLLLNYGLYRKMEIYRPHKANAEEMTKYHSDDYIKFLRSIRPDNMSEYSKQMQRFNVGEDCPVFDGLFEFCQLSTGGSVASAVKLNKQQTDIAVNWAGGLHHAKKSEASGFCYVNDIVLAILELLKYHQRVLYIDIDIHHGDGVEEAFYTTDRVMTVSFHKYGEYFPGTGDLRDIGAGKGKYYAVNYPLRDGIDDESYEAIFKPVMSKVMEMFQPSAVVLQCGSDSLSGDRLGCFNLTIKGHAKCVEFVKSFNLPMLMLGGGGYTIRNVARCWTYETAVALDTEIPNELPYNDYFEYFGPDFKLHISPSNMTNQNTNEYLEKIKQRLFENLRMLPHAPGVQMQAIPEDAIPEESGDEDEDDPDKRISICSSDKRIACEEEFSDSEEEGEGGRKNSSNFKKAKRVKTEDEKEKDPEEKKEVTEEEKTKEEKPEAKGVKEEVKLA

Work on `COC(=O)c1cc(OC)c2c(c1-c1c(CO)cc(OC)c3c1OCO3)OCO2` [BICYCLOL] yielded an Activity [1] of 34.8%.

With `COc1cc([C@H]2Oc3c(OC)cc(/C=C/CO[C@@H]4O[C@H](CO)[C@@H](O)[C@H](O)[C@H]4O)cc3[C@@H]2CO)cc(OC)c1O[C@@H]1O[C@H](CO)[C@@H](O)[C@H](O)[C@H]1O` the Activity [1] was 30.5%.

`COc1cc([C@H]2Oc3c(OC)cc(CCCO)cc3[C@@H]2CO[C@@H]2O[C@H](CO[C@@H]3O[C@@H](C)[C@H](O)[C@@H](O)[C@H]3O)[C@@H](O)[C@H](O)[C@H]2O)ccc1O` gave an Activity [1] of 37.4%.

In the case of `COc1cc([C@H]2Oc3c(OC)cc(CCCO)cc3[C@@H]2CO)ccc1O[C@@H]1O[C@H](CO)[C@@H](O)[C@H](O)[C@H]1O`, the IC50 [2] is reported as 3.6 µM, the inhibition [3] is reported as “inactive” and the “growth inhibition (GI)” value [4] is reported as “inactive”. For the same compound, the “growth inhibition (GI)” value [5] was “inactive”, the Activity [1] was 38.4% and the “growth inhibition (GI)” value [6] was “inactive”. The “growth inhibition (GI)” value [7] was “inactive” and the “growth inhibition (GI)” value [8] was “inactive”.

For `COc1cc([C@H]2Oc3c(OC)cc(CCCO)cc3[C@@H]2CO)cc(OC)c1O[C@@H]1O[C@H](CO)[C@@H](O)[C@H](O)[C@H]1O`, the Activity [1] was 31.2%.

Work on `COc1cc([C@H]2Oc3c(OC)cc(/C=C/CO[C@@H]4O[C@H](CO)[C@@H](O)[C@H](O)[C@H]4O)cc3[C@@H]2CO)ccc1O[C@@H]1O[C@H](CO)[C@@H](O)[C@H](O)[C@H]1O` yielded an Activity [1] of 46%.

In the case of `CCC(=O)c1cc(OC)c(O[C@@H]2O[C@H](CO[C@@H]3O[C@@H](C)[C@H](O)[C@@H](O)[C@H]3O)[C@@H](O)[C@H](O)[C@H]2O)c(OC)c1`, the Activity [1] is reported as 37.6%.

`COc1cc([C@@H](O)[C@H](CO)Oc2c(OC)cc(CCC(C)O)cc2OC)cc(OC)c1O[C@@H]1O[C@H](CO)[C@@H](O)[C@H](O)[C@H]1O` (some centres not stated) was tested, and the Activity [1] was 38.9%.

For `O=C(O)/C=C\c1cc2ccoc2cc1O[C@@H]1O[C@H](CO)[C@@H](O)[C@H](O)[C@H]1O`, the IC50 [2] was 4.6 µM, the inhibition [3] was “inactive” and the “growth inhibition (GI)” value [4] was “inactive”. For the same compound, the “growth inhibition (GI)” value [5] was “inactive”, the “growth inhibition (GI)” value [6] was “inactive” and the “growth inhibition (GI)” value [7] was “inactive”. For the same compound, the “growth inhibition (GI)” value [8] was “inactive”.
